In ChEMBL document CHEMBL5329172, “Chloroacetamide fragment library screening identifies new scaffolds for covalent inhibition of the TEAD·YAP1 interaction” (RSC Med Chem, 2023):
The source made the active and inactive calls. The rule behind the calls is not given here.

Legend:
S2 = experiment: Inhibition of uPAR (unknown origin) expressed in S2 cells/FAM-labelled alpha-helical peptide AE-147 (unknown origin) protein-protein interaction preincubated for 24 hrs at 4 degree C with uPAR followed by fluorescent labelled AE-147 addition by fluorescence polarization assay; details: Homo sapiens
Summary of the method: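 Counter-screen FP: 250 nM uPAR lacking the GPI anchor (from S2 cells) was preincubated with compound for 24 h at 4 °C in PBS with 0.01% Triton X-100. AE-147-FAM peptide was then added at 100 nM final and polarization read at ex 485/em 535 nm.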

[1] = biological target: T1, YAP1-TEAD4 (Homo sapiens) (UniProt P46937+Q15561); experiment: (§1) Covalent inhibition of GST-tagged TEAD4 (217 to 434 residues) (unknown origin) expressed in Escherichia coli BL21 (DE3) cells/FAM-labelled YAP1 (60 to 99 residues)(unknown origin) protein-protein interaction assessed as second protein-compound adduct formation at 100 uM incubated for 24 hrs at 4 degree C followed by mass spectrometry analysis
Summary of the method: (§2)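 Intact-protein MS: 2.5 μM protein (TEAD4 217–434 with GST cleaved, TEAD4C367S, TEAD1 209–426, TEAD2 217–447 or TEAD3 210–427) incubated with 100 μM compound in PBS for 24 h at 4 °C. Samples were centrifuged to remove precipitate, desalted on a C3 reverse-phase column with a water/acetonitrile 0.1% formic acid gradient, and masses were read by Q-TOF. Adduct peaks were reported as percent.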

Homo sapiens [2] = organism: Homo sapiens; experiment: Inhibition of GST-tagged TEAD4 C367S mutant (unknown origin) expressed in Escherichia coli BL21 (DE3) cells/FAM-labelled YAP1 (60 to 99 residues)(unknown origin) protein-protein interaction preincubated for 24 hrs at 4 degree C with TEAD4 C367S mutant followed by fluorescent labelled YAP1 addition by fluorescence polarization assay
Summary of the method: (§3)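 FP: 64 nM TEAD4, TEAD4C367S, TEAD2 or TEAD3, or 250 nM TEAD1, was preincubated with compound for 24 h at 4 °C in PBS with 0.01% Triton X-100. FAM-YAP1 60–99 peptide (disulfide-crosslinked) was then added at 16 nM final. Polarization was read at ex 485/em 535 nm. Percent inhibition was taken relative to no-compound and no-protein controls. The single-point primary screen used 50 μM.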

[3] = biological target: T1, YAP1-TEAD4 (Homo sapiens); experiment: Inhibition of GST-tagged TEAD4 (217 to 434 residues) (unknown origin) expressed in Escherichia coli BL21 (DE3) cells/FAM-labelled YAP1 (60 to 99 residues)(unknown origin) protein-protein interaction assessed as maximum inhibition at 50 uM preincubated for 24 hrs at 4 degree C with TEAD4 followed by fluorescent labelled YAP1 addition by fluorescence polarization assay; summary of the method: as §3
[4] = biological target: T1, YAP1-TEAD4 (Homo sapiens); experiment: as §1, with “as” for “as second”; summary of the method: as §2
YAP1-TEAD4 = YAP1-TEAD4 (Homo sapiens, UniProt Q15561); experiment: Inhibition of GST-tagged TEAD4 (217 to 434 residues) (unknown origin) expressed in Escherichia coli BL21 (DE3) cells/FAM-labelled YAP1 (60 to 99 residues)(unknown origin) protein-protein interaction preincubated for 24 hrs at 4 degree C with TEAD4 followed by fluorescent labelled YAP1 addition by fluorescence polarization assay; summary of the method: as §3
[5] = biological target: T1, YAP1-TEAD4 (Homo sapiens); experiment: as §1, with “additional” for “second”; summary of the method: as §2
Homo sapiens [6] = organism: Homo sapiens; experiment: as §1, with “C367S mutant” for “(217 to 434 residues)”, “(DE3)/FAM-labelled” for “(DE3) cells/FAM-labelled”, “as” for “as second”; summary of the method: as §2

Chain of YAP1-TEAD4 (P46937 whole entry, the tested form may be a part): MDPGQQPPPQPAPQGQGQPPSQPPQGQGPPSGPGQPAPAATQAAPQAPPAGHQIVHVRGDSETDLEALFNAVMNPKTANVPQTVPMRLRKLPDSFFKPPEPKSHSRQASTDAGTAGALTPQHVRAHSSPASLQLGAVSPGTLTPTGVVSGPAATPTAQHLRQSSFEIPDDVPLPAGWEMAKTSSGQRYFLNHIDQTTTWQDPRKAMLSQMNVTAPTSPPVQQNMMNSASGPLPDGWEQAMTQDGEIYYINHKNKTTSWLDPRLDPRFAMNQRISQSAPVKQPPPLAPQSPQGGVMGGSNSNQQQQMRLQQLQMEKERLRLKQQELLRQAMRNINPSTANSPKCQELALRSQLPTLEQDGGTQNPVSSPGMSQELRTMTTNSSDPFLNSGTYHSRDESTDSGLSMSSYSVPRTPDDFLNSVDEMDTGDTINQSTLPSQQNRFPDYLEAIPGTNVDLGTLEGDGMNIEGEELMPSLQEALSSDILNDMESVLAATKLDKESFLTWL
Chain of YAP1-TEAD4 (Q15561 whole entry, the tested form may be a part): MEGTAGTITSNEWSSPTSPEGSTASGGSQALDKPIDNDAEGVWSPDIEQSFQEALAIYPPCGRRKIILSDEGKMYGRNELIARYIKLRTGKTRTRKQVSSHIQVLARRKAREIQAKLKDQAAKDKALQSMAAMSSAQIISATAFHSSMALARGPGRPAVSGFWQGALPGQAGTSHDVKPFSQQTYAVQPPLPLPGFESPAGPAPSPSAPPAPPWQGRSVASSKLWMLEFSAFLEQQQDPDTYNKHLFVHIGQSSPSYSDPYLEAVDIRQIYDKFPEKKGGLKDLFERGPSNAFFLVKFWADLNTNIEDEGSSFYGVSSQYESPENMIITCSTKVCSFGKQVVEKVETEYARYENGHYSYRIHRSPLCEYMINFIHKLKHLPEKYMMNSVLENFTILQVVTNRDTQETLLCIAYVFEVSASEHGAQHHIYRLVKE

Row | percent second protein-compound adduct [1] | Imax [3] | percent protein-compound adduct formation [4] | IC50 (YAP1-TEAD4) | percent protein-compound adduct formation [5] | inhibition (Homo sapiens [6]) | SMILES | inhibition (S2) | inhibition (Homo sapiens [2])
1 | 12% | 39% | 51% | 1.1 µM | 15% | inactive | COc1ccc(N(C(=O)CCl)C(C(=O)NCCc2ccccc2)c2cccs2)cc1Cl (stereo not drawn) | inactive | inactive
2 |  | 41% | 27% | 3.8 µM |  | inactive | Cc1ccc(C2CC(c3cccs3)=NN2C(=O)CCl)cc1 (stereo not drawn) | inactive | inactive
3 | 30% | 45% | 38% | 5.8 µM |  | inactive | COc1ccc(C2=NN(C(=O)CCl)C(c3nc4ccccc4[nH]3)C2)cc1 (stereo not drawn) | inactive | inactive
4 | 21% | 52% | 38% | 5.9 µM |  | inactive | O=C(CCl)N1N=C(c2ccccc2)CC1c1ccccc1 (stereo not drawn) | inactive | inactive
5 |  | 49% | 31% | 7.4 µM |  | inactive | COc1ccc(C(C(=O)NC2CCCCCC2)N(Cc2ccccc2)C(=O)CCl)cc1 (stereo not drawn) | inactive | inactive
6 | 31% |  | 54% |  |  |  | O=C(CCl)N1CCN(S(=O)(=O)c2ccc(Cl)cc2[N+](=O)[O-])CC1 | inactive | inactive
7 |  | 48% | 38% | 22.8 µM |  |  | Cc1ccc(S(=O)(=O)N2CCN(C(=O)CCl)CC2)cc1C | inactive | inactive
8 | 30% | 50% | 29% | 2 µM | 30% |  | Cc1ccc2c(c1)c1c3n2CCN(C(=O)CCl)C3CCC1 (stereo not drawn) | inactive | inactive
9 |  | 49% | 73% | 4.9 µM |  |  | O=C(CCl)N1CCN(S(=O)(=O)/C=C/c2ccccc2)CC1 | inactive | inactive
10 |  | 42% | 47% | 10.5 µM |  | inactive | COc1ccc(C(C(=O)NCCc2ccccc2)N(Cc2cccs2)C(=O)CCl)cc1 (stereo not drawn) | inactive | inactive
11 |  | 40% | 15% | 4 µM |  | inactive | O=C(NCCc1ccccc1)C(c1cccs1)N(C(=O)CCl)c1ccc(Cl)cc1 (stereo not drawn) | inactive | inactive
12 | 9% | 46% | 45% | 4.7 µM |  | inactive | O=C(CCl)N1N=C(c2cccs2)CC1c1cccs1 (stereo not drawn) | inactive | inactive

Continued, compound first:

Row | SMILES | percent second protein-compound adduct [1] | Imax [3] | percent protein-compound adduct formation [4] | IC50 (YAP1-TEAD4) | percent protein-compound adduct formation [5] | inhibition (Homo sapiens [6]) | inhibition (S2) | inhibition (Homo sapiens [2])
13 | COc1ccc(C(C(=O)NC2CCCCCC2)N(Cc2cccs2)C(=O)CCl)cc1 (stereo not drawn) |  | 41% | 32% | 4.8 µM |  | inactive | inactive | inactive
14 | COc1ccc(CN(C(=O)CCl)C(C(=O)NC2CCCCCC2)c2ccc(OC)cc2)cc1 (stereo not drawn) |  | 45% | 37% | 5.5 µM |  | inactive | inactive | inactive
15 | COc1ccc(CN(C(=O)CCl)C(C(=O)NC2CCCCC2)c2cccs2)cc1 (stereo not drawn) | 20% | 67% | 12% | 13 µM | 30% | inactive | inactive | inactive
16 | Cc1ccc(S(=O)(=O)N2CCN(C(=O)CCl)C2)cc1 | 25% | 49% | 75% | 1.9 µM |  |  | inactive | inactive
17 | Cc1ccc(S(=O)(=O)N2CCN(C(=O)CCl)C2c2ccccc2)cc1 (stereo not drawn) | 23% | 50% | 52% | < 1 µM |  |  | inactive | inactive
18 | COc1ccc(C2=NN(C(=O)CCl)C(c3cccc(OC)c3OC)C2)cc1 (stereo not drawn) |  | 39% | 42% | 1.1 µM |  | inactive | inactive | inactive
19 | COc1ccc(C(C(=O)NC2CCCCCC2)N(Cc2ccc(C)cc2)C(=O)CCl)cc1 (stereo not drawn) |  | 36% | 25% | 4.4 µM |  | inactive | inactive | inactive
20 | O=C(CCl)N1N=C(c2ccc(Cl)cc2)CC1c1ccco1 (stereo not drawn) | 18% | 62% | 64% | 6 µM |  | inactive | inactive | inactive
21 | O=C(CCl)N1N=C2/C(=C/c3ccco3)CCCC2C1c1ccco1 (stereo not drawn) | 10% | 67% | 32% | 7.8 µM |  | inactive | inactive | inactive
22 | O=C(CCl)N1N=C(c2ccc(Br)cc2)CC1c1ccc(F)cc1 (stereo not drawn) |  | 41% | 27% | 1.5 µM |  | inactive | inactive | inactive
